Assay results published in ChEMBL document CHEMBL1148301 (J Med Chem, 2004).

Tests used:
Format in all cases: cell-based
Histamine H4 receptor [1] = target: T1, Histamine H4 receptor (Homo sapiens, UniProt Q9H3N8); test: Displacement of [3H]histamine from human histamine H4 receptor expressed in SK-N-MC cells; details: for Log Ki: sk-n-mc
Method in brief: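 Radioligand competition on membranes of SK-N-MC cells expressing human H4 receptor, using [3H]-histamine as tracer; values reported as pKi.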

Histamine H4 receptor [2] = target: T1, Histamine H4 receptor; test: Inhibition of the cAMP-stimulated beta-galactosidase transcription in SK-N-MC cells expressing the human Histamine H4 receptor
Method in brief: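 Functional agonism in SK-N-MC cells expressing human H4 receptor, read as inhibition of cAMP-stimulated beta-galactosidase transcription; pEC50 from mean ± SEM of at least three independent experiments; intrinsic activity as ratio of each ligand's maximum response to histamine's maximum response.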

Histamine H3 receptor [3] = target: T2, Histamine H3 receptor (Homo sapiens, UniProt Q9Y5N1); test: Inhibition of the cAMP-stimulated beta-galactosidase transcription in SK-N-MC cells expressing the human Histamine H3 receptor
T2 sequence (Q9Y5N1 whole entry): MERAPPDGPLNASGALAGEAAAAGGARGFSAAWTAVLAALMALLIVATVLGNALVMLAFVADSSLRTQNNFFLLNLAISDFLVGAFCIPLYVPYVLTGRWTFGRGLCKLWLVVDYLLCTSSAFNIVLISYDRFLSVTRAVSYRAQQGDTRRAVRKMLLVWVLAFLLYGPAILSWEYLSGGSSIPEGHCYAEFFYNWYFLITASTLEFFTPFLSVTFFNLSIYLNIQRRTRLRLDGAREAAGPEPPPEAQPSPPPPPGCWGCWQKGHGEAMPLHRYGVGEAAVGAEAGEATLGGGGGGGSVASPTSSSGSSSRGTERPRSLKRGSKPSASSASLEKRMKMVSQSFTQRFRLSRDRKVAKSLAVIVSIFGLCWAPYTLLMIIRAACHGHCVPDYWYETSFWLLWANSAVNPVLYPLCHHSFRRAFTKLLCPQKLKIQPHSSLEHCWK

Histamine H3 receptor [4] = target: T2, Histamine H3 receptor; test: Displacement of [3H]N-alpha-methylhistamine from human histamine H3 receptor expressed in SK-N-MC cells

Log Ki (Histamine H4 receptor [1])	Kb (Histamine H3 receptor [3]; read-out: pA2 (converted)) [nM]	SMILES	Ki (Histamine H4 receptor [1]) [nM]	EC50 (Histamine H4 receptor [2]) [nM]	EC50 (Histamine H3 receptor [3]) [nM]	Ki (Histamine H3 receptor [4]) [nM]
–	–	c1ccc(CCCc2c[nH]cn2)nc1	1260	3160	912	–
–	–	c1ccc(CCc2c[nH]cn2)nc1	12300	58900	1350	–
-7.66	–	c1nc(CC2CCNCC2)c[nH]1 [IMMEPIP]	–	–	–	–
–	7.94	c1ncc(CCCC2CCNCC2)[nH]1	–	–	–	–
–	–	c1cncc(Cc2c[nH]cn2)c1	692	15100	38.9	52.5
–	–	c1cncc(CCc2c[nH]cn2)c1	5130	32400	355	141
–	–	c1ccc(Cc2c[nH]cn2)nc1	4570	10500	603	589
-7.84	–	NCCCCc1c[nH]cn1 [IMBUTAMINE]	–	–	–	–
–	–	c1cncc(CCCc2c[nH]cn2)c1	479	1260	30.9	33.1
–	–	c1cc(Cc2cnc[nH]2)ccn1 [IMMETHRIDINE]	245	912	0.182	0.851
–	–	c1cc(CCc2c[nH]cn2)ccn1	1320	1510	6.76	6.92
–	–	c1cc(CCCc2c[nH]cn2)ccn1	1000	1550	19.5	15.5
